Measured values as given in ChEMBL document CHEMBL4673344, “Novel substituted N-benzyl(oxotriazinoindole) inhibitors of aldose reductase exploiting ALR2 unoccupied interactive pocket” (Bioorg Med Chem, 2021).

Assays:
Rattus norvegicus [1] = species on record: Rattus norvegicus; assay: Potency index, ratio of IC50 of OTI-6 to IC50 of compound for inhibition of Wistar rat lens ALR2 assessed as reduction in NADPH consumption using D,L-glyceraldehyde as substrate incubated for 1 min and measured up to 4 mins by spectrophotometric analysis; format: tissue-based
Rattus norvegicus [2] = species on record: Rattus norvegicus; assay: Selectivity index, ratio of IC50 for Wistar rat kidney ALR1 to IC50 for Wistar rat lens ALR2
How it was run: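 Selectivity factor S_F = IC50(ALR1)/IC50(ALR2). ALR1 came from rat kidneys and ALR2 from rat eye lenses with D,L-glyceraldehyde as substrate. Both were assayed spectrophotometrically by NADPH consumption at 340 nm.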

[3] = Inhibition of Wistar rat kidney ALR1 assessed as reduction in NADPH consumption using sodium D-glucuronate as substrate incubated for 1 min and measured up to 4 mins by spectrophotometric analysis; format: tissue-based
How it was run: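 Aldehyde reductase (ALR1) was isolated from rat kidneys. Activity was monitored spectrophotometrically by NADPH consumption at 340 nm, expressed as decrease in O.D./s/mg protein. The IC50 was determined from inhibition of this activity.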

[4] = Inhibition of Wistar rat lens ALR2 assessed as reduction in NADPH consumption using D,L-glyceraldehyde as substrate incubated for 1 min and measured up to 4 mins by spectrophotometric analysis; format: tissue-based
How it was run: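 ALR2 was isolated from rat eye lenses and assayed for reduction of D,L-glyceraldehyde. NADPH consumption was read spectrophotometrically at 340 nm, with activity expressed as decrease in O.D./s/mg protein. The IC50 was derived from inhibition of this activity.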

ALR1 = assay: Inhibition of Wistar rat kidney ALR1 assessed as reduction in NADPH consumption using sodium D-glucuronate as substrate at 100 uM incubated for 1 min and measured up to 4 mins by spectrophotometric analysis relative to control; format: tissue-based; details: rat kidney ALR1 (aldehyde reductase) enzyme, probe sodium D-glucuronate
How it was run: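 Enzyme: ALR1 isolated from rat kidneys. Activity was followed spectrophotometrically as NADPH consumption at 340 nm and expressed as decrease in O.D./s/mg protein. Inhibition is given as % of enzyme inhibition at 100 μM inhibitor.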

Ratio IC50 (Rattus norvegicus [2]) | IC50 [3] [µM] | IC50 [4] [nM] | pIC50 [4] | inhibition at 4 min, 100 µM (ALR1) [%] | Compound | Ratio IC50 (Rattus norvegicus [1])
> 424 | > 100 | 236 | 6.63 | 50 | NC(=O)c1ccccc1Cn1nc2c3ccccc3n(CC(=O)O)c2nc1=O | 2
424 | 59 | 139 | 6.86 | 62 | O=C(O)Cn1c2ccccc2c2nn(Cc3ccccc3C(=O)O)c(=O)nc21 | 
> 230 | > 100 | 434 | 6.36 | 38 | O=C(O)Cn1c2ccccc2c2nn(Cc3ccccc3)c(=O)nc21 | 
> 1330 | > 100 | 76 | 7.12 | 51 | N#Cc1ccccc1Cn1nc2c3ccccc3n(CC(=O)O)c2nc1=O | 
> 410 | > 100 | 241 | 6.61 | 33 | O=C(O)Cn1c2ccccc2c2nn(Cc3ccccc3CO)c(=O)nc21 | 2
